Measured values as given in ChEMBL document CHEMBL1177882, “Novel bisstyryl derivatives of bakuchiol: targeting oral cavity pathogens” (2010).
≈ marks a conversion by molar mass, not a printed value. Calls of active or inactive are those of the source. The rule behind the calls is not given here.

Columns and labels:
Actinomyces viscosus [1] = assay: Antibacterial activity against Actinomyces viscosus ATCC 15987 after 24 hrs by broth microdilution method; conditions: ATCC 15987, 24 h
Prevotella intermedia [2] = assay: Antibacterial activity against Prevotella intermedia ATCC 25611 after 48 hrs by broth microdilution method; format: functional; conditions: ATCC 25611, 48 h
In short: (§1)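 Broth microdilution MIC for obligate anaerobes, run in their growth media (Wilkins–Chalgren for F. nucleatum and P. intermedia; supplemented Todd Hewitt broth for P. gingivalis). Inoculum suspended in Brucella broth, final 5 × 10^6 cfu/ml. Twofold dilutions, final 0.12–128 µg/ml. Incubated anaerobically (90% N2/5% H2/5% CO2) at 37 °C for 48 h; MIC is the lowest concentration without turbidity.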

Streptococcus sanguinis [3] = assay: Antibacterial activity against Streptococcus sanguinis ATCC 10556 after 24 hrs by broth microdilution method; conditions: ATCC 10556, 24 h
Actinomyces viscosus [4] = assay: Antibacterial activity against Actinomyces viscosus ATCC 15987 after 48 hrs by broth microdilution method; format: functional; conditions: ATCC 15987, 48 h
Porphyromonas gingivalis [5] = assay: Antibacterial activity against Porphyromonas gingivalis ATCC 33277 after 48 hrs by broth microdilution method; format: functional; conditions: ATCC 33277, 48 h
In short: as §1

Streptococcus sanguinis [6] = assay: Antibacterial activity against Streptococcus sanguinis ATCC 10556 after 48 hrs by broth microdilution method; format: functional; conditions: ATCC 10556, 48 h
Fusobacterium nucleatum [7] = assay: Antibacterial activity against Fusobacterium nucleatum ATCC 10953 after 48 hrs by broth microdilution method; format: functional; conditions: ATCC 10953, 48 h
In short: as §1

Streptococcus mutans [8] = assay: Antibacterial activity against Streptococcus mutans ATCC 25175 after 24 hrs by broth microdilution method; conditions: ATCC 25175, 24 h
Streptococcus mutans [9] = assay: Antibacterial activity against Streptococcus mutans ATCC 25175 after 48 hrs by broth microdilution method; format: functional; conditions: ATCC 25175, 48 h
Streptococcus mutans [10] = assay: Antibacterial activity against Streptococcus mutans ATCC 25175 assessed as inhibition of biofilm formation after 18 hrs; format: functional
In short: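 Single-species S. mutans biofilm grown in flat-bottom polystyrene wells, BHI with 2% sucrose, 6 × 10^7 cfu/ml final, compound twofold 0.12–128 µg/ml, 18 h at 37 °C in 5% CO2. Wells rinsed with PBS pH 7.2, methanol-fixed, stained with 0.1% crystal violet, eluted in 95% ethanol, A595 read. % inhibition relative to untreated control; MBIC50 is the lowest concentration giving ≥50% inhibition.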

Streptococcus mutans [11] = assay: Antibacterial activity against Streptococcus mutans ATCC 25175 assessed as increase of cell membrane permeability at 2 time MIC after 60 mins propidium iodide staining by flow cytometry; format: functional, organism-based
In short: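 Overnight BHI culture of S. mutans washed into 50 mmol/l sodium phosphate pH 7.1 (~1 × 10^9 cfu/ml), diluted 1:20 into buffer with compound at 2 × MIC. Incubated 60 min at room temperature; aliquots diluted in buffer and stained with propidium iodide at 10 µg/ml final on ice. The percentage of PI-stained cells was measured by flow cytometry.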

Streptococcus mutans [12] = assay: Ratio of compound MIC to bakuchiol MIC for Streptococcus mutans ATCC 25175; format: functional
Streptococcus sanguinis [13] = assay: Ratio of compound MIC to bakuchiol MIC for Streptococcus sanguinis ATCC 10556; format: functional
Streptococcus mutans [14] = assay: Antibacterial activity against Streptococcus mutans ATCC 25175 assessed as 280 nm absorbing material release at 2 time MIC after 60 mins by spectrophotometric analysis; format: functional, organism-based
In short: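 S. mutans prepared in 50 mmol/l phosphate pH 7.1 (~1 × 10^9 cfu/ml) was exposed to compound at 2 × MIC for 60 min at 37 °C. Supernatant taken after centrifugation (10,000 g, 10 min) and read at A280. Release is expressed as % of a total-release control made by lysozyme treatment (100 µg/ml, 60 min, 37 °C) plus sonication.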

Prevotella intermedia [15] = assay: Ratio of compound MIC to bakuchiol MIC for Prevotella intermedia ATCC 25611; format: functional
Fusobacterium nucleatum [16] = assay: Ratio of compound MIC to bakuchiol MIC for sFusobacterium nucleatum ATCC 10953; format: functional
Porphyromonas gingivalis [17] = assay: Ratio of compound MIC to bakuchiol MIC for Porphyromonas gingivalis ATCC 33277; format: functional
Actinomyces viscosus [18] = assay: Ratio of compound MIC to bakuchiol MIC for Actinomyces viscosus ATCC 15987; format: functional
Streptococcus mutans [19] = assay: Antibacterial activity against Streptococcus mutans ATCC 25175 assessed as decrease in cell viability at 2 time MIC after 60 mins by serial dilution method relative to control; format: functional
In short: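 S. mutans suspension from an 18 h culture (~1 × 10^9 cfu/ml) diluted 1:20 into phosphate buffer containing compound at 2 × MIC. Incubated 60 min at 37 °C, then serially diluted in saline and plated on BHI agar. Colonies counted after 48 h at 37 °C in 5% CO2; viability given as CFU/ml relative to untreated cells.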

SMILES | MIC (Actinomyces viscosus [1]) | MBC (Prevotella intermedia [2]) | MIC (Prevotella intermedia [2]) | MIC (Streptococcus sanguinis [3]) | MBC (Actinomyces viscosus [4]) | MBC (Porphyromonas gingivalis [5]) | MIC (Porphyromonas gingivalis [5]) | MBC (Streptococcus sanguinis [6]) | MBC (Fusobacterium nucleatum [7]) | MIC (Fusobacterium nucleatum [7]) | MIC (Streptococcus mutans [8]) | MBC (Streptococcus mutans [9]) | MBIC50 (Streptococcus mutans [10]) | other results
Oc1cc(Cl)ccc1Oc1ccc(Cl)cc1Cl [TRICLOSAN] | 4 µg/mL (≈ 13.8 µM) | 1 µg/mL (≈ 3.45 µM) | 1 µg/mL (≈ 3.45 µM) | 4 µg/mL (≈ 13.8 µM) | 8 µg/mL (≈ 27.6 µM) | 2 µg/mL (≈ 6.91 µM) | 2 µg/mL (≈ 6.91 µM) | 4 µg/mL (≈ 13.8 µM) | 2 µg/mL (≈ 6.91 µM) | 2 µg/mL (≈ 6.91 µM) | 4 µg/mL (≈ 13.8 µM) | 8 µg/mL (≈ 27.6 µM) | – | –
COc1ccc(/C=C/[C@@](C)(/C=C/c2ccc(O)cc2)CCC=C(C)C)cc1 | 2 µg/mL (≈ 5.52 µM) | 4 µg/mL (≈ 11 µM) | 2 µg/mL (≈ 5.52 µM) | 2 µg/mL (≈ 5.52 µM) | 2 µg/mL (≈ 5.52 µM) | 1 µg/mL (≈ 2.76 µM) | 0.5 µg/mL (≈ 1.38 µM) | 2 µg/mL (≈ 5.52 µM) | 8 µg/mL (≈ 22.1 µM) | 8 µg/mL (≈ 22.1 µM) | 1 µg/mL (≈ 2.76 µM) | 2 µg/mL (≈ 5.52 µM) | 2 µg/mL | Activity (Streptococcus mutans [11]): Active; Ratio (Streptococcus mutans [12]): 2; Ratio (Streptococcus sanguinis [13]): 2; Activity (Streptococcus mutans [14]): Active; Ratio (Prevotella intermedia [15]): 2; Ratio (Fusobacterium nucleatum [16]): 0.25; Ratio (Porphyromonas gingivalis [17]): 2; Ratio (Actinomyces viscosus [18]): 2; Activity (Streptococcus mutans [19]): >80%
C=C[C@@](C)(/C=C/c1ccc(O)c(N)c1)CCC=C(C)C | 16 µg/mL (≈ 59 µM) | 32 µg/mL (≈ 118 µM) | 16 µg/mL (≈ 59 µM) | 16 µg/mL (≈ 59 µM) | 32 µg/mL (≈ 118 µM) | 4 µg/mL (≈ 14.7 µM) | 2 µg/mL (≈ 7.37 µM) | 32 µg/mL (≈ 118 µM) | 64 µg/mL (≈ 236 µM) | 32 µg/mL (≈ 118 µM) | 16 µg/mL (≈ 59 µM) | 32 µg/mL (≈ 118 µM) | – | –
CC(C)=CCCC(C)(/C=C/c1ccc(O)cc1)/C=C/c1ccc(O)cc1 | 0.5 µg/mL (≈ 1.43 µM) | 1 µg/mL (≈ 2.87 µM) | 0.25 µg/mL (≈ 0.717 µM) | 0.25 µg/mL (≈ 0.717 µM) | 1 µg/mL (≈ 2.87 µM) | 1 µg/mL (≈ 2.87 µM) | 0.25 µg/mL (≈ 0.717 µM) | 1 µg/mL (≈ 2.87 µM) | > 128 µg/mL | > 128 µg/mL | 0.5 µg/mL (≈ 1.43 µM) | 1 µg/mL (≈ 2.87 µM) | 1 µg/mL | Activity (Streptococcus mutans [11]): Active; Activity (Streptococcus mutans [14]): Active; Activity (Streptococcus mutans [19]): >80%
COc1ccc(/C=C/[C@@](C)(/C=C/c2ccc(O)cc2)CCC=C(C)C)cc1CO | 4 µg/mL (≈ 10.2 µM) | 4 µg/mL (≈ 10.2 µM) | 2 µg/mL (≈ 5.1 µM) | 4 µg/mL (≈ 10.2 µM) | 8 µg/mL (≈ 20.4 µM) | 4 µg/mL (≈ 10.2 µM) | 2 µg/mL (≈ 5.1 µM) | 8 µg/mL (≈ 20.4 µM) | > 128 µg/mL | > 128 µg/mL | 4 µg/mL (≈ 10.2 µM) | 4 µg/mL (≈ 10.2 µM) | 8 µg/mL | –
CC[C@](C)(CCCC(C)C)CCc1ccc(O)cc1 | 2 µg/mL (≈ 7.62 µM) | 4 µg/mL (≈ 15.2 µM) | 2 µg/mL (≈ 7.62 µM) | 1 µg/mL (≈ 3.81 µM) | 4 µg/mL (≈ 15.2 µM) | 2 µg/mL (≈ 7.62 µM) | 1 µg/mL (≈ 3.81 µM) | 2 µg/mL (≈ 7.62 µM) | > 128 µg/mL | > 128 µg/mL | 2 µg/mL (≈ 7.62 µM) | 4 µg/mL (≈ 15.2 µM) | 4 µg/mL | –
C=C[C@@](C)(/C=C/c1ccc(OC(C)=O)cc1)CCC=C(C)C [ACETYLBAKUCHIOL] | 32 µg/mL (≈ 107 µM) | 64 µg/mL (≈ 214 µM) | 64 µg/mL (≈ 214 µM) | 16 µg/mL (≈ 53.6 µM) | 64 µg/mL (≈ 214 µM) | 8 µg/mL (≈ 26.8 µM) | 8 µg/mL (≈ 26.8 µM) | 16 µg/mL (≈ 53.6 µM) | > 128 µg/mL | > 128 µg/mL | 128 µg/mL (≈ 429 µM) | > 128 µg/mL | – | –
COc1ccccc1/C=C/[C@@](C)(/C=C/c1ccc(O)cc1)CCC=C(C)C | 2 µg/mL (≈ 5.52 µM) | 4 µg/mL (≈ 11 µM) | 2 µg/mL (≈ 5.52 µM) | 2 µg/mL (≈ 5.52 µM) | 4 µg/mL (≈ 11 µM) | 2 µg/mL (≈ 5.52 µM) | 1 µg/mL (≈ 2.76 µM) | 4 µg/mL (≈ 11 µM) | 32 µg/mL (≈ 88.3 µM) | 16 µg/mL (≈ 44.1 µM) | 4 µg/mL (≈ 11 µM) | 8 µg/mL (≈ 22.1 µM) | 8 µg/mL | –
COc1ccc(/C=C/[C@@](C)(/C=C/c2ccc(O)cc2)CCC=C(C)C)cc1C=O | 16 µg/mL (≈ 41 µM) | 32 µg/mL (≈ 81.9 µM) | 16 µg/mL (≈ 41 µM) | 16 µg/mL (≈ 41 µM) | 32 µg/mL (≈ 81.9 µM) | 2 µg/mL (≈ 5.12 µM) | 2 µg/mL (≈ 5.12 µM) | 32 µg/mL (≈ 81.9 µM) | > 128 µg/mL | > 128 µg/mL | 16 µg/mL (≈ 41 µM) | 16 µg/mL (≈ 41 µM) | – | –
